The structures appear in SMILES notation. The source made the active and inactive calls. The calls are words filed in the database; no cut-off is given here.

For orientation: IC50 means the concentration that inhibits the measured activity by half. What is called EC50 is the concentration giving half of the maximal effect.

The test system of experiment [1] is PBMC. The experiment in a line: Inhibition of LPS-induced TNFalpha production in human PBMC after 24 hrs by ELISA. Type of experiment: functional, cell-based.
Experiment [2] has as its system PBMC. Description: Inhibition of IFN-gamma production in human PBMC after 5 days by ELISA-based mixed lymphocyte reaction assay. Type of experiment: functional, cell-based. The note with it: 120 h.
Experiment [3] relates to Mus musculus. The experiment in a line: Induction of hypercalceimia in orally dosed C57BL/6 mouse administered daily for 4 days by colorimetric assay. Type of experiment: functional. The method, boiled down: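 Eight-week-old female C57BL/6 mice, 3 per group, were given one oral dose daily for 4 days in miglyol, at 0.01 to 300 µg/kg. Serum was taken by tail bleed on day 5 and calcium measured colorimetrically.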

Experiment [4] concerns the target T1, Vitamin D3 receptor (Homo sapiens) (UniProt P11473).
T1 sequence (whole entry): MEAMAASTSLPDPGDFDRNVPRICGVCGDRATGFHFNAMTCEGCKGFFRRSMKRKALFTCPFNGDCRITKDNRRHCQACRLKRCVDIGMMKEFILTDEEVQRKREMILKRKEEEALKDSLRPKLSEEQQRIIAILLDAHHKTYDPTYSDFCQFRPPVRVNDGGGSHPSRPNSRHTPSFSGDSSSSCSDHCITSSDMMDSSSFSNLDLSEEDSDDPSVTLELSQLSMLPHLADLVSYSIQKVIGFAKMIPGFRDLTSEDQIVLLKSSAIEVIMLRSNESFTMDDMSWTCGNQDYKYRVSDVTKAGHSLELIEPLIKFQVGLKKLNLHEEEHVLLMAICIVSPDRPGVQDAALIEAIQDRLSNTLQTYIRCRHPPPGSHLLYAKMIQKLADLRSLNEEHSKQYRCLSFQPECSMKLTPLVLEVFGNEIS
Description: Activation of VDR in human PBMC cells assessed as increase in cathelicidin antimicrobial peptide mRNA expression at 10 pM by RT-PCR. Type of experiment: cell-based. The method, boiled down:
(§1)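 PBMCs were isolated from buffy coats on a Ficoll gradient. Agonists were freshly diluted in ethanol, with ethanol in the test conditions at no more than 0.00025%. RNA was DNase-treated to exclude genomic DNA. Transcripts were quantified by RT-PCR and normalized to the GAPDH signal.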

In experiment [5] the target is T1, Vitamin D3 receptor (Homo sapiens). The experiment in a line: Activation of VDR in human PBMC cells assessed as increase in 25-hydroxyvitamin D-24-hydroxylase mRNA expression at 100 pM by RT-PCR. Type of experiment: cell-based. The essentials: as §1
Experiment [6] addresses T2, Vitamin D3 receptor (Homo sapiens, UniProt P11473).
T2 sequence (P11473 whole entry): T1 sequence (whole entry)
The experiment in a line: Activation of VDR in human THP1 cells assessed as increase in cathelicidin antimicrobial peptide mRNA expression by RT-PCR. Type of experiment: cell-based, THP-1.

Experiment [7] addresses T2, Vitamin D3 receptor. The experiment in a line: Activation of VDR in human THP1 cells assessed as increase in 25-hydroxyvitamin D-24-hydroxylase mRNA expression by RT-PCR. Type of experiment: cell-based, THP-1.
Experiment [8] deals with T1, Vitamin D3 receptor (Homo sapiens). The experiment in a line: Activation of VDR in human PBMC cells assessed as increase in cathelicidin antimicrobial peptide mRNA expression at 100 pM by RT-PCR. Type of experiment: cell-based. The method, boiled down:
as §1

For experiment [9] the target is unchanged. Description: Activation of VDR in human PBMC cells assessed as increase in 25-hydroxyvitamin D-24-hydroxylase mRNA expression at 10 pM by RT-PCR. Type of experiment: cell-based. The method, boiled down: as §1
The test system of experiment [10] is PBMC. Description: Inhibition of LPS-induced IL12/23p40 production in human PBMC after 24 hrs by ELISA. Type of experiment: functional, cell-based.
In experiment [11] the test system is PBMC. Description: Inhibition of LPS-induced IL6 production in human PBMC after 24 hrs by ELISA. Type of experiment: functional, cell-based. (In general: ELISA stands for enzyme-linked immunosorbent assay.)

Take `C=C1/C(=C\C=C2/CCC[C@]3(C)C(C4(C/C=C/C(O)(C(F)(F)F)C(F)(F)F)CC4)=CC[C@@H]23)C[C@@H](O)C[C@@H]1F`: the values for the IC50 in [1] and in experiment [2] were over 100 nM and 0.065 nM, respectively.
Regarding `C[C@]12CCC/C(=C\C=C3C[C@@H](O)C[C@H](O)C3)[C@@H]1CC=C2C1(CC#CC(O)(C(F)(F)F)C(F)(F)F)CC1`, the results for the IC50 in experiment [1] and in experiment [2] were over 100 nM and 0.014 nM, respectively.
For `C=C1/C(=C\C=C2/CCC[C@]3(C)[C@@H]([C@H](C)CCCC(C)(C)O)CC[C@@H]23)C[C@@H](O)C[C@@H]1O` [CALCITRIOL], in experiment [3], the MTD was 0.3 µg/kg.
Turning to `C=C1/C(=C\C=C2/CCC[C@]3(C)C(C4(CCCC(C)(C)O)CC4)=CC[C@@H]23)C[C@@H](O)C[C@@H]1O`, the outcome in [4], in experiment [5], in experiment [8] and in [9] was Active. In addition, the EC50 in [6] and in [7] was 0.68 nM in each case. In addition, the IC50 in experiment [10] was under 0.001 nM; in experiment [11], 3.2 nM. The MTD in experiment [3] is 1 µg/kg.
As to `C=C1/C(=C\C=C2/CCC[C@]3(C)C(C4(CC#CC(O)(C(F)(F)F)C(F)(F)F)CC4)=CC[C@@H]23)C[C@@H](O)C[C@@H]1O`, the values for the IC50 in experiment [1] and in experiment [2] were 1 nM and 0.045 nM, respectively.
Regarding `C=C1/C(=C\C=C2/CCC[C@]3(C)C(C4(CC#CC(C)(C)O)CC4)=CC[C@@H]23)C[C@@H](O)C[C@@H]1O`, the IC50 in experiment [1] worked out at 0.001 nM; in [2], 0.034 nM.
For the compound `C=C1/C(=C\C=C2/CCC[C@]3(C)C(C4(C/C=C/C(O)(C(F)(F)F)C(F)(F)F)CC4)=CC[C@@H]23)C[C@@H](O)C[C@@H]1O`, the figures for the IC50 in [1] and in experiment [2] were over 100 nM and 0.04 nM, respectively.
Consider `CC(C)(O)C#CCC1(C2=CC[C@H]3/C(=C/C=C4C[C@@H](O)C[C@H](O)C4)CCC[C@]23C)CC1`, for which the IC50 in [1] was 0.001 nM; in experiment [2], 0.025 nM.
For the compound `C[C@]12CCC/C(=C\C=C3C[C@@H](O)C[C@H](O)C3)[C@@H]1CC=C2C1(C/C=C/C(O)(C(F)(F)F)C(F)(F)F)CC1`, the IC50 in [1] is over 100 nM; in experiment [2], 0.012 nM.
Taken in the same sequence, the figures for `C=C1/C(=C\C=C2/CCC[C@]3(C)C(C4(CC#CC(C)(C)O)CC4)=CC[C@@H]23)C[C@@H](O)C[C@@H]1F` were over 100 nM and 0.016 nM.
Take `C=C1/C(=C\C=C2/CCC[C@]3(C)C(C4(CCC(=O)C(C)(C)O)CC4)=CC[C@@H]23)C[C@@H](O)C[C@@H]1O`: the outcome in [4], in [5], in experiment [8] and in experiment [9] was Active. Further, the EC50 in experiment [6] and in [7] was 0.69 nM each time. Also, the IC50 is under 0.001 nM in experiment [10], 0.025 nM in [2] and 3.5 nM in [11]. Further, in experiment [3], the MTD was 3 µg/kg.

The values above are taken from ChEMBL document CHEMBL1153416, “Synthesis and anti-inflammatory properties of 1alpha,25-dihydroxy-16-ene-20-cyclopropyl-24-oxo-vitamin D3, a hypocalcemic, stable metabolite of 1alpha,25-dihydroxy-16-ene-20-cyclopropyl-vitamin D3” (J Med Chem, 2009).
